Screening data: PubChem BioAssay, Sanford-Burnham Center for Chemical Genomics
This is a sample that favours compounds with a hit; in the whole collection about 1.9% have one here.
DNMT1 block – inhibitors of human DNMT1 | P26358 | DNMT1 molecular beacon, Hinp1I cleavage, fluorescence | inhibition (reported as % activation of signal), % at 10 µM | 360,000 tested, 0.83% active | AID 588458; in the data active means inhibition above about 50%
Target sequence (P26358 504-1616 limits assumed): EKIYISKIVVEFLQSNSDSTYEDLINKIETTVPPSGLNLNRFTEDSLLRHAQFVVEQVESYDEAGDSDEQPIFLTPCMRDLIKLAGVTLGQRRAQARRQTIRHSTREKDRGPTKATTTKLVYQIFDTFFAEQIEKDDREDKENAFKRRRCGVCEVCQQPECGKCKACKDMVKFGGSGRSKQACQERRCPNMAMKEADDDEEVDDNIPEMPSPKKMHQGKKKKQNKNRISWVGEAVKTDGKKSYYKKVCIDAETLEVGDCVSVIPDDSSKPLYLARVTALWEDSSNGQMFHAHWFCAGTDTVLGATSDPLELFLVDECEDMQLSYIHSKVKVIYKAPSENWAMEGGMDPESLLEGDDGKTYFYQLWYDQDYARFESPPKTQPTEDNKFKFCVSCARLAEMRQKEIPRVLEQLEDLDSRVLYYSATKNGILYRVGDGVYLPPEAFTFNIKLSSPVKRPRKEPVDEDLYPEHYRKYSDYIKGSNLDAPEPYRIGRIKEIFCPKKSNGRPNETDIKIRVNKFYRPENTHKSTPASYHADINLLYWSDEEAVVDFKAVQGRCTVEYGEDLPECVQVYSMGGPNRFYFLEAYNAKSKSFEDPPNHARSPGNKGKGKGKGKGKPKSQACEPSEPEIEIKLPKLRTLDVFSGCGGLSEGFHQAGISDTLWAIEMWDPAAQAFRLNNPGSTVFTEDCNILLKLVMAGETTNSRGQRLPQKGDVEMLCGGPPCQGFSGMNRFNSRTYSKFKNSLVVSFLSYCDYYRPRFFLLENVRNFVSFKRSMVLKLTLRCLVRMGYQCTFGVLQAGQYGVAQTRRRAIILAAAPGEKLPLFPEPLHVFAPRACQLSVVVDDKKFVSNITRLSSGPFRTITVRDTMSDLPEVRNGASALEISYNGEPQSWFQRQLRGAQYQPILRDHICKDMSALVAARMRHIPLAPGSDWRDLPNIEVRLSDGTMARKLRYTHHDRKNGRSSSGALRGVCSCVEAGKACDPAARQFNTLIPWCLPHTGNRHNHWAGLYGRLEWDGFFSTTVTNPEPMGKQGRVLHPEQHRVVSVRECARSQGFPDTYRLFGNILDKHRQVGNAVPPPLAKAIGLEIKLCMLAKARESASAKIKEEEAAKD
UBC9 SUMO inh – blocks human SUMOylation mediated by UBC9. AID 2006. HTRF SUMOylation assay, SAE1/SAE2 + UBC9, in vitro. P63279. inhibition, % at 35 µM. 290,000 tested, 0.36% active; in the data active means inhibition above about 50%, passing the limit was not always enough
STEP block – blocks human striatal-enriched tyrosine phosphatase | P54829 | 360,000 tested, 0.25% active | inhibition, % at 20 µM | recombinant STEP, OMFP fluorogenic substrate, fluorescence;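 active means inhibition at 20 µM, scaled per plate between control wells, above about 37%, limit read from the data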;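 further: 0% = DMSO with enzyme and substrate and 100% = substrate only without enzyme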
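Also added – OMFP at 25 µM · Test system – STEP tyrosine phosphatase · Technique – FITC-channel fluorescence of OMFP product · Schedule – 20 min at room temperature, dark · Evaluation – control-normalized % inhibition with plate pattern correction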
SUMO1-SIM PPI – alters human SUMO1 binding to SIM partners; P63165; SUMO1 binding to a labelled peptide, TR-FRET, 1 h; inhibition, % at 20 µM; 360,000 tested, 0.33% active; in the data active means inhibition above about 37%
Scp1 inh – inhibitors of human Scp-1 phosphatase; Q9GZU7; Recombinant Scp1, phosphopeptide, malachite green phosphate absorbance; inhibition, % at 20 µM; 340,000 tested, 0.88% active; AID 493091;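 active means inhibition above about 50% at 20 µM, limit read from the data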;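 further: plate controls were DMSO wells with enzyme for no effect and wells lacking enzyme for full effect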
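Material: truncated SCP-1 phosphatase (76-261aa) / Buffer or medium: 50 mM Tris acetate pH 5.5, 0.005% Tween-20, 10 mM MgCl2 / Compound dosing: one concentration, 20 µM, with 1.0% DMSO / Incubation: 45 min room-temperature reaction, 5 min colour, 30 min stabiliser / Detection: colorimetric free-phosphate detection, absorbance 630 nm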
LMPTP block – LMPTP (human) inhibition; P24666; recombinant LMPTP-A, OMFP fluorogenic substrate, fluorescence intensity; inhibition, % at 20 µM; 360,000 tested, 0.22% active;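 active means compounds that cut the enzyme signal by at least half of the control window in the single-dose screen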;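 further: plate controls were DMSO wells with enzyme plus substrate for no effect and substrate without enzyme for full effect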
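Buffer or medium: Bis-Tris pH 6.0, DTT, detergent; Assay system: LMPTP-A enzyme; Quantity: 0.625 nM enzyme; Detection: endpoint fluorescence intensity; Times: 50 min dark incubation at room temperature; Controls: substrate-only low control, DMSO enzyme-plus-substrate high control; Doses: single 20 µM dose; Read-out: percent inhibition versus substrate-only and uninhibited controls; Reagent: 400 µM OMFP.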
Scp-1 conf – confirmation of human Scp-1 phosphatase inhibitors; inhibition, % at 20 µM; 2,500 tested, 61% active; recombinant SCP-1 catalytic domain, phosphate release, malachite green absorbance; shares compounds with Scp1 inh;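 further: plate controls were DMSO with enzyme for no effect and buffer wells lacking enzyme for full effect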
Scp-1 MG ctr – interferes with malachite green readout, flagging false Scp-1 hits. shares compounds with Scp1 inh. Colorimetric interference counterscreen, malachite green absorbance 630 nm. apparent inhibition (interference), % at 20 µM. 2,500 tested, under 10 active;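 further: compounds added after enzyme reaction finished so only phosphate colour detection is probed; plate controls were DMSO wells with completed Scp-1 reaction for no effect and substrate wells lacking enzyme for full effect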
Scp1 DSF – Scp-1 (human) binding by thermal shift. shares compounds with Scp1 inh. Recombinant SCP1, Sypro Orange thermal shift Tm. thermal shift relative to vanadate control, % at 40 µM. 1,500 tested, 25% active. AID 540329;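 active means substances whose mean melting-temperature shift, as a percentage of the reference inhibitor's shift, reaches about 5.3%, limit read from the data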;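 further: 0% = Tm of DMSO wells and 100% = Tm with sodium orthovanadate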
An asterisk follows results filed as active; · = no result given; ! = a repeat was not active.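 How the source made its calls, unless noted: active means inhibition of at least 30% at 20 µM; inactive means the rest.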

SMILES	DNMT1 block	UBC9 SUMO inh	STEP block	SUMO1-SIM PPI	Scp1 inh	LMPTP block	Scp-1 conf	Scp-1 MG ctr	Scp1 DSF
C[N+]1=C2CCCCCN2C(O)(c2ccccc2)C1 (stereo not drawn)	3	-5	-3	1	96*	-2	94*	-10	-11
Cc1cc(O)c(Sc2ncn[nH]2)cc1NS(=O)(=O)c1ccc(Cl)cc1	0	·	-3	4	-4	0	·	·	·
COc1ccc(N)c2c1C(=O)c1ccccc1C2=O	-2	-69	4	-11	-1	5	·	·	·
CCOc1ccc(CNC(=O)Cn2nc(C)c3c(C)n(-c4ccc(C)cc4)nc3c2=O)cc1	19	12	16	5	85*	12	62*	-13	-21
C/C(=N\Nc1ccc(C(F)(F)F)cn1)c1ccc(S(=O)(=O)NCc2ccco2)cc1	3	18	0	-2	59*	-1	-3	-7	·
Cc1cc(N2CCOCC2)ccc1/C=C1\NC(=O)N(CC(=O)Nc2ccccc2C)C1=O	46	19	0	-14	-2	0	·	·	·
COc1ccccc1NC(=O)c1coc(=O)c(Br)c1	15	25	4	1	66*	8	8	-6	·
CCOC(=O)c1ccc(S(=O)(=O)N2CCN(C3CC(=O)N(c4ccccc4C(F)(F)F)C3=O)CC2)cc1 (stereo not drawn)	0	·	-1	1	-6	2	·	·	·
COc1ccc(C(C)=O)cc1CSc1ccc2c(c1)OCCO2	-6	-10	1	8	-10	3	·	·	·
COc1ccc(OC)c(NC(=O)CN(C)CC(=O)Nc2ccccc2Cl)c1	-1	18	-2	2	58*	0	7	-4	·
COc1ccc(C(=O)N/C(=C\c2ccccc2)C(=O)NCc2cccnc2)cc1	1	13	-2	-5	1	-1	·	·	·
O=c1/c(=C/c2ccco2)sc2nc(-c3ccccc3Br)nn12	23	2	3	18	16	3	·	·	·
O=C(CSc1nc2[nH]ncc2c(=O)[nH]1)Nc1ccccc1C(F)(F)F	0	·	-3	1	51*	0	-7	-8	·
Cc1ccc(S(=O)(=O)N(C)c2ccc(C(=O)NCc3cccnc3)cc2)cc1	1	8	0	0	79*	0	-16	-16	·
CSCC[C@H](NC(=O)[C@H](Cc1ccccc1)n1c(=O)[nH]c2ccccc2c1=O)C(=O)N1CCC[C@H]1C(=O)O	4	12	1	3	1	-1	·	·	·
C[n+]1ccccc1/C=C/c1ccc(F)c(F)c1	4	5	1	-14	102*	0	-21	-21	·
CCC1N=C(SC)NC(C)=C1C(=O)c1ccccc1 (stereo not drawn)	0	-8	-6	-4	96*	1	-2	-13	·
Cc1nn(CC(=O)NC2C(=O)N3C(C(=O)O)=C(CSc4nnnn4C)CSC23)cc1Br (stereo not drawn)	2	6	-1	-1	10	0	·	·	·
Cc1ccc(C(=O)N=c2sccn2C)o1	2	18	-4	5	0	1	·	·	·
C/C(=N/NC(=O)c1ccncc1)c1cc2ccc(O)cc2oc1=O	-7	1	-89	-26	1	-7	·	·	·
Nn1c(SCC(=O)NC(=O)NCc2ccco2)nnc1-c1ccc(OC(F)F)cc1	49	13	-4	4	63*	7	54*	-22	3
CCCCN(CCCC)S(=O)(=O)c1ccc(NC(=O)Cc2cccs2)cc1	25	1	2	-2	54*	5	58*	-17	7.6*
CCOC(=O)N1CCC(N2Cc3cccc(C(=O)NCc4ccc5c(c4)OCO5)c3C2=O)CC1	20	14	6	8	92*	3	65*	-12	-6
Cc1cccc(C(=O)Oc2ccc(/C=N/NC(=O)c3cc(O)cc(O)c3)cc2)c1	69*	10	63*	31	53*	12	60*	-9	3
CC(=O)c1ccc(NC(=O)CSc2nnc(-c3ccco3)c(-c3ccco3)n2)cc1	47	90*	10	43*	83*	54*	58*	-22	9.4*
SMILES	DNMT1 block	UBC9 SUMO inh	STEP block	SUMO1-SIM PPI	Scp1 inh	LMPTP block	Scp-1 conf	Scp-1 MG ctr	Scp1 DSF
Cc1cc2nc(-c3ccc(SCC(=O)NC(C)C)nc3)[nH]c2cc1C	·	23	·	·	·	·	·	·	·
Cc1ccc(OCC(=O)N/N=C/C=C/c2ccco2)cc1	26	-16	-1	0	73*	3	59*	-10	7.5*
CC(=O)c1sc(C(=O)O)c(-c2ccco2)c1-c1ccco1	37	28	14	-4	59*	0	32*	-11	-9
O=C(NCCN1CCNC1=O)C1CCC(=O)N(CCc2ccccc2)C1 (stereo not drawn)	1	8	0	0	-8	1	-16	-12	·
O=C(CCN1C(=O)/C(=C/c2ccc3c(c2)OCO3)SC1=S)Nc1cccc(C(=O)O)c1	4	11	7	0	69*	3	78*	-9	11*
NC(=O)C[n+]1cccc2ccccc21	0	30	-5	-21	99*	0	-7	-12	·
COc1ccc(-n2c(N)c(C(=O)NCc3ccco3)c3nc4ccccc4nc32)cc1	-9	29	-1	-18	1	2	·	·	·
O=C(O)c1ccc(COc2ccccc2/C=C2/NC(=O)N(c3cccc(Cl)c3)C2=O)cc1	0	37	3	-3	66*	19	65*	-15	3
Cc1cc(C(=O)COC(=O)c2cc(Cl)c(O)c(Cl)c2)c(C)n1C	55*	·	3	34	55*	5	36*	-14	9.4*
CC(=O)N(C)c1ccc(NC(=O)N2CCOCC2)cc1	-2	-2	3	0	-10	0	·	·	·
C=CC1=C(C(=O)O)N2C(=O)[C@@H](NC(=O)/C(=N\O)c3csc(N)n3)[C@H]2SC1 (stereo in doubt)	89*	·	73*	63*	98*	79*	60*	-11	2
Cn1c(SCC(=O)Nc2ccc3c(c2)OCO3)nnc1C(F)(F)F	0	·	0	0	-5	-1	·	·	·
Nc1ccc(N2CCCC2)c(S(=O)(=O)Nc2cccc(C(F)(F)F)c2)c1	-20	·	-1	-1	-1	4	·	·	·
